Data published in ChEMBL document CHEMBL1152540, “Antioxidant efficacy of iridoid and phenylethanoid glycosides from the medicinal plant Teucrium chamaedris in cell-free systems” (Bioorg Med Chem, 2009).
pIC50: −log10 of the molar value.

Columns and labels:
[1] = system: Radical scavenging activity; assay: Antioxidant activity assessed as DPPH radical scavenging activity after 30 mins by spectrophotometry; type: functional
[2] = Antioxidant activity assessed as trolox equivalent of inhibition of Fe3+ ion-induced 2-deoxyribose oxidation after 24 hrs by TBA method; type: functional
[3] = Antioxidant activity assessed as inhibition of H2O2-induced bovine serum albumin oxidation after 10 mins by spectrophotometry; type: functional; details: in the assay text read “after 1 hr” for “after 10 mins”
In short: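 BSA (10 mg/mL) was incubated 1 h at 37 °C in 20 mM phosphate, pH 7.4, with FeCl3 400 µM, H2O2 3 mM, ascorbate 400 µM and metabolite at 5, 10 or 20 µM. Carbonyls were derivatized with DNPH (20 mM in 2 N HCl) and TCA 20%, then centrifuged. The pellet was washed with EtOH/EtOAc, dissolved in 6 M guanidine-HCl, pH 6.5, and read at 370 nm. Runs were in triplicate, as % versus blank.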

[4] = Antioxidant activity assessed as inhibition of lipid peroxidation after 60 mins by TBARS assay; type: functional
In short: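 Olive oil (10.0 µg) was emulsified with Tween-40 in 0.2 M Tris-HCl, pH 7.4. The emulsion was UV-irradiated at 254 nm for 60 min, then stirred 24 h at room temperature. Thiobarbituric acid-reactive species were developed in a boiling water bath for 90 min and centrifuged, and the supernatant was read at 532 nm. Inhibition was given as % versus a blank without compound.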

[5] = Antioxidant activity assessed as trolox equivalent of inhibition of H2O2-induced bovine serum albumin oxidation after 1 hr by spectrophotometry
[6] = Antioxidant activity assessed as trolox equivalent of lipid peroxidation inhibition after 60 mins by TBARS assay; type: functional
[7] = system: Radical scavenging activity; assay: Antioxidant activity assessed as trolox equivalent of DPPH radical scavenging activity after 30 mins by spectrophotometry; type: functional
[8] = Antioxidant activity assessed as inhibition of Fe3+ ion-induced 2-deoxyribose oxidation after 24 hrs by TBA method; type: functional
In short: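 EDTA, FeCl3 and H2O2 (1.0 mM each) were preincubated for 1 h at 37 °C. 2-Deoxyribose (28 mM) and ascorbic acid (1.0 mM) were then added. Compounds at 5, 10 or 20 µM (150 µL per 1350 µL mixture) were incubated 24 h at 37 °C. Degradation was measured with TBA 0.5%/TCA 2.5% at 90 °C for 3 h, read at 532 nm, in triplicate.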

[9] = Antioxidant activity assessed as hydroxyl radical scavenging activity at 20 uM; type: functional
[10] = Antioxidant activity assessed as inhibition of H2O2-induced bovine serum albumin oxidation after 1 hr by spectrophotometry

Compound | pIC50 [1] | Activity [2] | pIC50 [3] | Activity [1] | pIC50 [4] | Activity [5] | Activity [6] | Activity [7] | pIC50 [8] | Activity [9] [%] | pIC50 [10]
COc1ccc(/C=C/C(=O)OC[C@H]2O[C@@H](O[C@H]3OC=C[C@H]4[C@@H]3[C@](C)(O)C[C@@H]4O)[C@H](O)[C@@H](O)[C@@H]2O)cc1OC | < 3.52 |  |  |  |  |  |  |  |  |  | 
C[C@@H]1O[C@@H](O[C@@H]2[C@@H](O)[C@H](OCCc3ccc(O)c(O)c3)O[C@H](CO)[C@H]2OC(=O)/C=C/c2ccc(O)c(O)c2)[C@H](O)[C@H](O)[C@H]1O [ACETOSIDE] | 4.82 | 0.5 | 4.24 | Dose-dependent effect | 5.01 | 1.2 | 3.3 | 1.3 | 4.58 |  | 
Cc1c(C)c2c(c(C)c1O)CCC(C)(C(=O)O)O2 (stereo unspecified) [TROLOX] | 4.68 |  | 4.16 |  | 4.50 |  |  |  | 4.74 |  | 
COc1ccc(/C=C/C(=O)OC[C@H]2O[C@@H](O[C@H]3OC=C[C@@]4(O)[C@@H]3[C@](C)(O)C[C@@H]4O)[C@H](O[C@@H]3O[C@H](CO)[C@@H](O)[C@H](O)[C@H]3O)[C@@H](O)[C@@H]2O)cc1 | < 3.52 | 1.4 | 4.89 | Dose-dependent effect | 4.41 | 5.4 | 0.8 |  | 4.89 |  | 
COc1cc(/C=C/C(=O)OC[C@H]2O[C@@H](OCCc3ccc(O)c(O)c3)[C@H](O)[C@@H](O[C@@H]3O[C@@H](C)[C@H](O)[C@@H](O)[C@H]3O[C@@H]3OC[C@H](O)[C@@H](O)[C@H]3O)[C@@H]2O)ccc1O | 4.96 | 0.5 | 4.74 | Dose-dependent effect | 4.33 | 3.8 | 0.7 | 1.9 | 4.43 |  | 
C[C@@H]1O[C@@H](O[C@@H]2[C@@H](O)[C@H](OCCc3ccc(O)c(O)c3)O[C@H](CO)[C@H]2OC(=O)/C=C/c2ccc(O)c(O)c2)[C@H](O[C@@H]2OC[C@H](O)[C@@H](O)[C@H]2O)[C@H](O)[C@H]1O | 4.78 | 0.5 | 4.35 | Dose-dependent effect | 4.79 | 1.5 | 2 | 1.4 | 4.46 | 54.7 | 
CC(=O)O[C@]1(C)C[C@H](O)[C@@]2(O)C=CO[C@H](O[C@@H]3O[C@H](CO)[C@@H](O)[C@H](O)[C@H]3O)[C@H]21 | < 3.52 | 0.3 | 4.63 | Dose-dependent effect | 4.34 | 2.9 | 0.7 |  | 4.29 |  | 
C[C@@H]1O[C@@H](O[C@@H]2[C@@H](O)[C@H](OCCc3ccc(O)c(O)c3)O[C@H](COC(=O)/C=C/c3ccc(O)c(O)c3)[C@H]2O)[C@H](O[C@@H]2OC[C@H](O)[C@@H](O)[C@H]2O)[C@H](O)[C@H]1O | 4.42 | 0.7 | 4.42 | Dose-dependent effect | 4.58 | 1.8 | 1.2 | 0.5 | 4.47 |  | 
COc1cc(/C=C/C(=O)O[C@H]2[C@H](O[C@@H]3O[C@@H](C)[C@H](O)[C@@H](O)[C@H]3O[C@@H]3OC[C@H](O)[C@@H](O)[C@H]3O)[C@@H](O)[C@H](OCCc3ccc(O)c(O)c3)O[C@@H]2CO)ccc1O | 4.85 | 0.6 | 4.48 | Dose-dependent effect | 4.68 | 2.1 | 1.5 | 1.5 | 4.49 |  | 
COc1ccc(/C=C/C(=O)OC[C@H]2O[C@@H](O[C@H]3OC=C[C@@]4(O)[C@@H]3[C@](C)(O)C[C@@H]4O)[C@H](O)[C@@H](O)[C@@H]2O)cc1OC | < 3.52 | 0.7 |  | Dose-dependent effect | 4.48 | 6.5 | 1 |  | 4.58 |  | 4.97
COc1ccc(/C=C/C(=O)OC[C@H]2O[C@@H](O[C@H]3OC=C[C@@]4(O)[C@@H]3[C@](C)(O)C[C@@H]4O)[C@H](O)[C@@H](O)[C@@H]2O)cc1 | < 3.52 | 1.4 |  | Dose-dependent effect | 4.17 | 6.6 | 0.5 |  | 4.88 |  | 4.98
CC(=O)O[C@]1(C)C[C@H](O)[C@H]2C=CO[C@H](O[C@@H]3O[C@H](CO)[C@@H](O)[C@H](O)[C@H]3O)[C@H]21 | < 3.52 | 0.3 | 4.41 | Dose-dependent effect | 4.35 | 1.8 | 0.7 |  | 4.28 |  | 
